# Source: ChEMBL document CHEMBL1125014, “Synthesis and structure-activity relationships of new 9-N-alkyl derivatives of 9(S)-erythromycylamine” (1990)
# What was measured:
# Format in all cases: functional
# [1] = test system: Staphylococcus aureus; assay: Effective dose against mice infected with Staphylococcus aureus after peroral administration (in vivo); settings: in Mus musculus, po
# [2] = test system: Haemophilus influenzae; assay: MIC value was measured against haemophilus influenzae.
# Procedure, shortened: (§1)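 Susceptibility determined by standard agar-dilution method against a panel of bacterial strains.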
# [3] = test system: Bacteria; assay: MIC value was measured against staphylococcus epidermidis.; procedure, shortened: as §1
# [4] = test system: Bacteria; assay: MIC value was measured against streptococcus pyogenes.; procedure, shortened: as §1
# [5] = test system: Streptococcus pneumoniae; assay: Effective dose against mice infected with streptococcus pneumoniae after peroral administration (in vivo); settings: in Mus musculus, po
# [6] = test system: Haemophilus influenzae; assay: MIC value was measured against haemophilus influenzae CL
# [7] = test system: Staphylococcus aureus; assay: MIC value measured against staphylococcus aureus X1
# [8] = test system: Streptococcus pyogenes; assay: Effective dose against mice infected with streptococcus pyogenes after peroral administration (in vivo); settings: in Mus musculus, po
# [9] = test system: Enterococcus faecalis; assay: MIC value was measured against streptococcus faecalis.
# [10] = test system: Streptococcus pneumoniae; assay: MIC value measured against streptococcus pneumoniae Park1
# [11] = test system: Staphylococcus epidermidis; assay: microbe, parasite or virus in culture
# [12] = test system: Streptococcus pyogenes; assay: MIC value measured against streptococcus pyogenes C203
# [13] = test system: Streptococcus pneumoniae; assay: MIC value was measured against streptococcus pneumoniae park1; procedure, shortened: as §1
# [14] = test system: Enterococcus faecalis; assay: MIC value was measured against streptococcus faecalis X66; procedure, shortened: as §1
# [15] = organism: Mus musculus; assay: ED50 value was measured against streptococcus pyogenes infection in mice.
# Procedure, shortened: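 Infected mice were dosed orally or subcutaneously at 1 and 5 h postinfection, 0.25 mL of antibiotic solution in 10% aqueous ethanol per dose. Tartaric acid was added where needed for solubility. Several dose concentrations were tested to give the ED50.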
SMILES,MIC [2] [µg/mL],MIC [3] [µg/mL],MIC [4] [µg/mL],MIC [6] [µg/mL],MIC [7] [µg/mL],MIC [9] [µg/mL],MIC [10] [µg/mL],MIC [11] [µg/mL],MIC [12] [µg/mL],MIC [13] [µg/mL],MIC [14] [µg/mL],ED50 [1] [mg/kg],ED50 [5] [mg/kg],ED50 [8] [mg/kg],ED50 [15] [mg/kg]
CC[C@H]1OC(=O)[C@H](C)[C@@H](OC2CC(C)(OC)C(O)C(C)O2)[C@H](C)[C@@H](OC2OC(C)CC(N(C)C)C2O)[C@](C)(O)C[C@@H](C)[C@H]2[C@H](C)[C@@H](OCN2C(C)CCCN(CC)CC)[C@]1(C)O (stereo partly specified),,,,8,8,,,8,0.5,0.5,2,,,,
CC[C@H]1OC(=O)[C@H](C)[C@@H](OC2CC(C)(OC)C(O)C(C)O2)[C@H](C)[C@@H](OC2OC(C)CC(N(C)C)C2O)[C@](C)(O)C[C@@H](C)[C@H]2[C@H](C)[C@@H](OCN2C(C)C)[C@]1(C)O (stereo partly specified),,,,4,1,,,0.5,0.12,0.06,0.25,9,6,7,
CC[C@H]1OC(=O)[C@H](C)[C@@H](OC2CC(C)(OC)C(O)C(C)O2)[C@H](C)[C@@H](OC2OC(C)CC(N(C)C)C2O)[C@](C)(O)C[C@@H](C)[C@H](NCCCSC)[C@H](C)[C@@H](O)[C@]1(C)O (stereo partly specified),4,,,4,,,0.015,0.5,0.015,,,50,18,,7
CCCCC/C=C\CCCN[C@@H]1[C@H](C)[C@@H](O)[C@](C)(O)[C@@H](CC)OC(=O)[C@H](C)[C@@H](OC2CC(C)(OC)C(O)C(C)O2)[C@H](C)[C@@H](OC2OC(C)CC(N(C)C)C2O)[C@](C)(O)C[C@H]1C (stereo partly specified),2,,,2,0.25,0.25,,0.12,0.008,,,,,,
CC[C@H]1OC(=O)[C@H](C)[C@@H](OC2CC(C)(OC)C(O)C(C)O2)[C@H](C)[C@@H](OC2OC(C)CC(N(C)C)C2O)[C@](C)(O)C[C@@H](C)[C@H]2[C@H](C)[C@@H](OCN2C2CCCC2)[C@]1(C)O (stereo partly specified),,,,4,1,,,1,0.12,0.06,0.5,> 50,9,10,

# Second part, led by results:
MIC [2] [µg/mL],MIC [3] [µg/mL],MIC [4] [µg/mL],MIC [6] [µg/mL],MIC [7] [µg/mL],MIC [9] [µg/mL],MIC [10] [µg/mL],MIC [11] [µg/mL],MIC [12] [µg/mL],MIC [13] [µg/mL],MIC [14] [µg/mL],SMILES,ED50 [1] [mg/kg],ED50 [5] [mg/kg],ED50 [8] [mg/kg],ED50 [15] [mg/kg]
2,8,1,2,16,,,,,,,CC[C@H]1OC(=O)[C@H](C)[C@@H](OC2CC(C)(OC)C(O)C(C)O2)[C@H](C)[C@@H](OC2OC(C)CC(N(C)C)C2O)[C@](C)(O)C[C@@H](C)[C@H](N2CCCCC2)[C@H](C)[C@@H](O)[C@]1(C)O (stereo partly specified),> 44,21,24,
,,,1,0.5,1,0.008,0.25,0.015,,,CC[C@H]1OC(=O)[C@H](C)[C@@H](OC2CC(C)(OC)C(O)C(C)O2)[C@H](C)[C@@H](OC2OC(C)CC(N(C)C)C2O)[C@](C)(O)C[C@@H](C)/C(=N\O)[C@H](C)[C@@H](O)[C@H]1C (stereo partly specified),,,,
,,,2,0.5,,,0.5,0.06,0.015,0.25,CC[C@H]1OC(=O)[C@H](C)[C@@H](OC2CC(C)(OC)C(O)C(C)O2)[C@H](C)[C@@H](OC2OC(C)CC(N(C)C)C2O)[C@](C)(O)C[C@@H](C)[C@H](NCc2ccccc2)[C@H](C)[C@@H](O)[C@]1(C)O (stereo partly specified),> 50,11,9,
2,,,2,0.5,0.12,,0.25,0.008,,,CCCCC/C=C/CCCN[C@@H]1[C@H](C)[C@@H](O)[C@](C)(O)[C@@H](CC)OC(=O)[C@H](C)[C@@H](OC2CC(C)(OC)C(O)C(C)O2)[C@H](C)[C@@H](OC2OC(C)CC(N(C)C)C2O)[C@](C)(O)C[C@H]1C (stereo partly specified),,,,
,,,2,1,,,0.5,0.015,0.015,0.06,CC[C@H]1OC(=O)[C@H](C)[C@@H](OC2CC(C)(OC)C(O)C(C)O2)[C@H](C)[C@@H](OC2OC(C)CC(N(C)C)C2O)[C@](C)(O)C[C@@H](C)[C@H](NCCCc2ccccc2)[C@H](C)[C@@H](O)[C@]1(C)O (stereo partly specified),37,17,14,
